PLC-beta3 inh: PLC-beta3 (human) inhibition, primary screen; Q01970; Purified PLC-beta3, fluorogenic substrate, fluorescence; inhibition, % at 12.2 µM; 370,000 tested, 0.18% active; AID 720704; in the data active = inhibition above about 11%;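 also: 0% = median of compound wells on plate and 100% = full blocker control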
Target sequence (Q01970 whole entry, looked up): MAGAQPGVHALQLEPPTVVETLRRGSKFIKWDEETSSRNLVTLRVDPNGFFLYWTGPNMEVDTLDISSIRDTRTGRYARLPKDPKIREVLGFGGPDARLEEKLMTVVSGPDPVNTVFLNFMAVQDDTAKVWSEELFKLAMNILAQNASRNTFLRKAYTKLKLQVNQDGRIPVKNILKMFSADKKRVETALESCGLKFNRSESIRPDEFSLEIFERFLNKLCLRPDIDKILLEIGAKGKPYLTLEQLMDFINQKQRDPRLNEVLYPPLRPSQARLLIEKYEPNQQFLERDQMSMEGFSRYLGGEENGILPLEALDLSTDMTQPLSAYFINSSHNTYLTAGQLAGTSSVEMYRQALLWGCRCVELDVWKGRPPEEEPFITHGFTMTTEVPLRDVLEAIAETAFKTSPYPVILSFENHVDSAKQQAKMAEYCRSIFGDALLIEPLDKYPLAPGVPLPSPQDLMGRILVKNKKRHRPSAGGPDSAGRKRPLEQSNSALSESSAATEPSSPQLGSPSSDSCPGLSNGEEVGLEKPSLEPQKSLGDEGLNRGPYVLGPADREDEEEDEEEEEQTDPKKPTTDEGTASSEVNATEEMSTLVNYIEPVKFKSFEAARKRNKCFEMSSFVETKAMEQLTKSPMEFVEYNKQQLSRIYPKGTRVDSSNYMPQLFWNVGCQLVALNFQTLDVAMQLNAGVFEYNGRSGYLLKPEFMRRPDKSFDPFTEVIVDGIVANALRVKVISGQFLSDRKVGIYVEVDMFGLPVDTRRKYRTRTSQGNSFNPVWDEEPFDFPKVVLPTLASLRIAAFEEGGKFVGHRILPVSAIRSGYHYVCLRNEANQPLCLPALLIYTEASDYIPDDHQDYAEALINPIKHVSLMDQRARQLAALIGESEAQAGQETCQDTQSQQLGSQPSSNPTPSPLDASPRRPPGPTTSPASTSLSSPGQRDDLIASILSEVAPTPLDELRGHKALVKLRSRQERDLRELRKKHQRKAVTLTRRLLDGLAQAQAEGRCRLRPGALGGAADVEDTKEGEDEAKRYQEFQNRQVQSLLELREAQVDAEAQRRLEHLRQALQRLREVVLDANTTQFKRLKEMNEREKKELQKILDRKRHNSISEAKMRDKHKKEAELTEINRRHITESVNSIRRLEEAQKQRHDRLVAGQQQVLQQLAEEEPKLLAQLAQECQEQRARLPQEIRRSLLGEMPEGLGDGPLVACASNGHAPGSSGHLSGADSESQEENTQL
PvdQ inh: blocks Pseudomonas aeruginosa PvdQ acylase activity; purified PvdQ acylase, fluorescence plate reader; inhibition, % at 10 µM; 340,000 tested, 0.063% active; in the data active = inhibition above about 30%, passing the limit was not always enough;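 also: 0% = vehicle neutral wells and 100% = reference inhibitor wells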
VIM-2 inhibitor: blocks Pseudomonas aeruginosa VIM-2 metallo-beta-lactamase | purified VIM-2, nitrocefin hydrolysis, epi-absorbance fluorescence | inhibition, % at 5.6 µM | 290,000 tested, 0.89% active | AID 1527;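 active = inhibition above the mean of all tested compounds plus 3 SD, cutoff set per screening run, cut at about 7.5% in these data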;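 also: red hydrolysis product quenches plate fluorescence so inhibitors raise well fluorescence; 0% = enzyme with DMSO and 100% = DMSO without enzyme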
PLC-gamma1 inh: inhibitors of human phospholipase C gamma1 | P19174 | purified PLC-gamma1, fluorogenic substrate, fluorescence | inhibition, % at 12.2 µM | 370,000 tested, 0.84% active | AID 720700; in the data active = inhibition above about 9.5%
IMP-1 inh-1: inhibitors of Pseudomonas aeruginosa IMP-1 metallo-beta-lactamase | purified IMP-1, nitrocefin hydrolysis, epi-absorbance fluorescence | inhibition, % at 5.6 µM | 290,000 tested, 0.45% active;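 active = inhibition above the mean plus 3 SD of all compounds in the same screening run, cut at about 4.5% in these data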;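 also: 0% = IMP-1 with DMSO and 100% = DMSO wells lacking enzyme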
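Test system: recombinant IMP-1 enzyme, purified / Medium: HEPES buffer pH 7.1 with ZnSO4 and Brij 35 / Doses: single dose, 5.6 µM / Times: 25 °C, 15 min preincubation, 25 min reaction / Detection: Epi-absorbance via hydrolysed-nitrocefin quenching of white-plate fluorescence, 480/530 nm, EDTA stop / Evaluation: percent inhibition from optical density relative to buffer-blank wells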
IMP-1 inh-2: IMP-1 inhibition, counter-screen for VIM-2 inhibitors | inhibition, % at 5.6 µM | 1,300 tested, under 10 active | purified IMP-1, nitrocefin hydrolysis, epi-absorbance fluorescence | AID 1856 | shares compounds with VIM-2 inhibitor; call rule not given here;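 also: 0% = enzyme with vehicle and 100% = vehicle without enzyme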
VIM-2 FRET ctr: VIM-2 FRET inhibition, artifact counter-screen | shares compounds with VIM-2 inhibitor | purified VIM-2, CCF2 FRET substrate hydrolysis | inhibition, % at 5.6 µM | 1,300 tested, 23% active;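 active = inhibition above the mean of all tested compounds plus 3 SD, cut at about 19% in these data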;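 also: 0% = VIM-2 plus DMSO and 100% = no enzyme wells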
TEM-1 inh: blocks E. coli TEM-1 beta-lactamase in VIM-2 selectivity screen | shares compounds with VIM-2 inhibitor | Purified TEM-1, nitrocefin hydrolysis, epi-absorbance fluorescence | inhibition, % at 5.6 µM | 1,300 tested, 3% active;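 active = inhibition above that campaign's mean inhibition plus 3 SD, cut at about 0.46% in these data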;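 also: 0% = TEM-1 with DMSO and 100% = TEM-1 with 100 µM potassium clavulanate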
VIM-2 inh conf: confirmation of P. aeruginosa VIM-2 metallo-beta-lactamase inhibitors. shares compounds with VIM-2 inhibitor. purified VIM-2, nitrocefin hydrolysis, epi-absorbance. inhibition, % at 5.6 µM. 1,300 tested, 96% active. AID 2187;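 active = inhibition of the VIM-2 beta-lactamase enzyme above about 11% from the earlier first-round screen, limit read from the data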;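 also: 0% = VIM-2 with DMSO and 100% = buffer wells without enzyme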
* marks the source's active call; other numbers are inactive results; i = inactive; / = no result shown. Compounds with a hit are over-represented: about 2% of the library has one in this group of screens.

SMILES | PLC-beta3 inh | PvdQ inh | VIM-2 inhibitor | PLC-gamma1 inh | IMP-1 inh-1 | IMP-1 inh-2 | VIM-2 FRET ctr | TEM-1 inh | VIM-2 inh conf
CCC(C)(C(=O)NC1CCCCC1)N(Cc1cccs1)C(=O)c1ccccn1 (centres undefined) | -5.0 | -13.3 | 0.4 | 1.0 | 0.4 | / | / | / | /
Nc1[nH]c(C(=O)c2ccc(Cl)cc2)c(-c2ccc(Br)cc2)c1C(=O)c1c[nH]c2ccc(F)cc12 | -8.2 | / | / | -7.3 | / | / | / | / | /
Cc1c(OCC(=O)NCCN2CCOCC2)ccc2c3c(c(=O)oc12)CCC3 | -8.2 | -0.3 | 26.9* | -2.8 | 0.5 | -1.8 | -3.0 | -9.5 | 31.2*
CC(=O)NCc1nnc2c3ccccc3c(-c3ccccc3)nn12 | -1.7 | 6.9 | 21.9* | -3.5 | -2.0 | -2.8 | -1.0 | -3.8 | 33.3*
Cc1ccc(NC(=O)/C(C#N)=C/c2cc(C)n(-c3ccc(N4CCOCC4)c([N+](=O)[O-])c3)c2C)c(C)c1 | -1.7 | -8.9 | -1.1 | 0.2 | -1.1 | / | / | / | /
O=C(O)C(c1ccccc1)N1C(=O)/C(=C\c2ccc(O)c(O)c2)SC1=S (centres undefined) | -49.5 | -9.2 | 30.5* | -35.7 | -4.4 | -5.6 | 50.0* | -8.3 | 31.0*
CCOC(=O)[C@@]12CCCC=C1N(CCc1ccc(Cl)cc1)C(=O)[C@H]2CC(=O)NCC1CCCCC1 | -0.5 | / | / | 1.4 | / | / | / | / | /
CCOc1ccc(NC(=O)c2ccc(Cn3nc(C)cc3C)o2)cc1 | -2.9 | -13.3 | -1.0 | -0.7 | -1.8 | / | / | / | /
Cc1ccc(Nc2nnc(SCC(=O)Nc3cccc(S(=O)(=O)NC4=NCCCCC4)c3)s2)cc1 | -0.2 | 8.6 | -4.0 | -2.0 | -4.1 | / | / | / | /
Cc1cccc(C(=O)N[C@H]2CC[C@@]34CCCN3C(=O)CCC[C@H]4[C@H]2C)c1 | 5.1 | / | / | -1.3 | / | / | / | / | /
COc1ccc(N(CN2C(=O)c3ccccc3C2=O)C(=O)C(C)C)cc1 | 6.2 | -15.3 | 0.0 | 3.4 | -1.7 | / | / | / | /
Cc1ccc(S(=O)(=O)N2CCCC(C(=O)NCC3CCCO3)C2)cc1 (centres undefined) | -5.2 | -0.5 | -4.1 | 3.0 | -1.0 | / | / | / | /
CCOc1cccc(/C=N\NC(=O)c2cnccn2)c1O | 3.6 | / | / | -1.0 | / | / | / | / | /
O=[N+]([O-])c1cc(CN2CCN(c3cccc(C(F)(F)F)c3)CC2)c2cccnc2c1O | 1.9 | -9.1 | 34.9* | 6.2 | -4.0 | -3.4 | 1.8 | -6.7 | 14.7*
CCC(C)CNC(=O)CN1C(=O)C2CCCCN2C(=O)c2ccccc21 (centres undefined) | -0.8 | / | / | -3.9 | / | / | / | / | /
c1ccc(-c2nc(NCCCn3ccnc3)c3oc4ccccc4c3n2)cc1 | 1.4 | 6.2 | 19.1* | -4.1 | -5.3 | -2.2 | -25.6 | -6.2 | 35.1*
c1cncc(-c2nc(NCCCn3ccnc3)c3ccccc3n2)c1 | -15.2 | -8.7 | 32.0* | -8.3 | 1.8 | -2.6 | -16.3 | -6.6 | 48.9*
O=C(COc1ccccc1)NCc1nnc2c3ccccc3c(-c3ccccc3)nn12 | -1.4 | -18.3 | 18.4* | 0.9 | 1.6 | 1.8 | 5.7 | 1.0* | 38.9*
COc1ccc(NC(=O)CSc2nnnn2-c2ccc(F)cc2)cc1 | -6.0 | -7.0 | -0.7 | 0.5 | -1.9 | / | / | / | /
Cc1cc2nc(N=C(N)N)nc(C)c2cc1C | -18.4 | 12.6 | 16.6* | -17.0 | -1.6 | -3.9 | 0.3 | -4.8 | 26.4*
Cc1cc(NC(=O)c2c(-c3c(F)cccc3Cl)noc2C)no1 | -3.8 | -12.2 | -3.2 | -33.2 | -4.8 | / | / | / | /
CCOC(=O)[C@@]12CN(C(=O)OC(C)(C)C)CC=C1N(Cc1ccc(OC)cc1)C(=O)[C@H]2CC(=O)NCCCOC | 0.1 | / | / | 0.7 | / | / | / | / | /
COc1ccc2c(c1)CCCN2C(=O)C1CCCN(S(=O)(=O)c2ccc(Cl)s2)C1 (centres undefined) | -5.1 | / | / | -1.6 | / | / | / | / | /
CNC[C@H](CC1CCCCC1)NC[C@H](CO)NCCc1cccc(C(F)(F)F)c1 | 2.5 | 0.4 | 21.0* | 2.8 | -0.9 | -3.5 | -5.5 | -5.7 | 29.8*
CCCCCCCCN1CCS(=O)(=O)N(Cc2ccc(OC)cc2)C(C(=O)OC)C1 (centres undefined) | 2.7 | / | / | -2.3 | / | / | / | / | /
O=c1oc2c3c4c(cc2c2c1CCC2)OCCN4CCC3 | i | -19.8 | 14.0* | i | -1.7 | -3.3 | -33.6 | -9.5 | 36.8*
Cc1cc(C(=O)OCC(=O)NC(=O)c2cccn2C)c2ccccc2n1 | -12.4 | -8.6 | 12.2* | -7.4 | -3.1 | -3.9 | 46.0* | -5.8 | 32.6*

Source: PubChem BioAssay (several laboratories)
